Data set [1] in a line: Drug uptake in human HN-85-1-3 cells assessed as photoreactivation by measuring fluorescence when irradiated with diode laser at 3J/cm2 by inverted fluorescence microscopic analysis (reference value: 0 FU). Format: cell-based. The method in brief: (§1)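 Primary HN-85-1-3 tumor epithelial cells loaded with graded PS doses; uptake quantified by fluorescence before light. Dishes irradiated at 37°C with 665 nm diode laser, 6 mW/cm², 3 J/cm² total. Cells lysed in RIPA immediately after light; STAT3 crosslinking and EGFR analysed by SDS-PAGE immunoblot.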

Data set [2] can be described thus: Drug uptake in human HN-166 cells assessed as increase in drug retention retention at 3 uM in medium with 10% FBS incubated for 5 hrs followed by 40 hrs chase period by inverted fluorescence microscopic analysis. Format: ADME, cell-based. Conditions: hn-166, 5 h; call rule not given here. The method in brief:
(§2)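 Five-day co-cultures of HN-143 tumor epithelial cells and HN-166 tumor fibroblasts, both primary head & neck tumor cultures grown on collagen-1 under selective media. PS in 10% FBS medium for 5 h, then 40 h chase without PS. Phase-contrast and fluorescence images taken at 100X with 500 ms exposure; signal normalized to recording time and cell number.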

Data set [3] deals with FaDu. Briefly: Photodynamic antitumor activity against human FaDu cells xenografted in SCID mouse assessed as cure rate at 0.125 micromol/kg, iv pretreated with compound followed by light irradiation at a dose of 135 J/cm2 and 75 mW/cm2 measured for 60 days post dose relative to control. Particulars: dose 0.125 µmol/kg; time 60 day. Format: functional. In outline:
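FaDu-bearing female SCID mice (5 per group per experiment) given iv PS at 0.47, 0.25 or 0.125 μmol/kg in Tween80/dextrose. Tumors irradiated 24 h post-injection at 665 nm, 135 J/cm², 75 mW/cm². Tumor growth measured daily for 60 days, with euthanasia above 400 mm³. Cure taken as tumor-free at day 60; survival analysed by log-rank test.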
(In general: A xenograft is tissue or cells of one species grown in another, often human tumour cells in immunodeficient mice.)

Data set [4] relates to FaDu. Briefly: Photosensitizing activity in human FaDu cells assessed as reduction in cell viability pretreated with compound for 24 hrs followed by light irradiation at 1 J/cm2 and measured after 48 hrs by MTT assay. The format is functional, cell-based. Particulars: light or radiation study. The method in brief:
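Cells seeded at 0.01–0.05 x 10⁶ cells/ml; PS added 24 h after plating, top dose 1600 nM with 2-fold serial dilutions. Plates given 0 or 1 J/cm² light. MTT added 48 h later, formazan dissolved in DMSO, absorbance at 570 nm; IC50 from curve fitting.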

Data set [5] can be described thus: Drug uptake in tumor of SCID mouse xenografted with human UMUC3 cells at 0.25 micromol/kg, iv pretreated with compound followed by light irradiation at a dose of 135 J/cm2 and 75 mW/cm2 measured after 2 to 8 hrs by IVIS analysis. Format: ADME, organism-based, Neoplasm. Particulars: in vivo, time 2-8 hrs, dose 0.25 µmol/kg. In outline: (§3)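 Female SCID mice with UMUC3 flank/shoulder tumors, 3 per group. PS in 1% Tween80/5% dextrose given iv at 0.47, 0.25 or 0.125 μmol/kg. Whole-body fluorescence imaging by IVIS at several times after injection; average radiant efficiency measured in tumor, liver and skin.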

Data set [6] can be described thus: Drug uptake in liver of iv dosed SCID mouse xenografted with UMUC3 cells by fluorescence imaging analysis. Conditions: in vivo.
Data set [7] is described as follows: Drug uptake in liver of SCID mouse xenografted with FaDu cells at 0.47 to 0.125 micromol/kg, iv pretreated with compound followed by light irradiation at a dose of 135 J/cm2 and 75 mW/cm2 and measured at 24 hrs by IVIS analysis. Format: ADME, organism-based. Conditions: in vivo, dose 0.47-0.125 µmol/kg. The method in brief:
(§4)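 Female SCID mice bearing FaDu tumors 4–5 mm in diameter, 3 per group. PS in 1% Tween80/5% dextrose given iv at 0.47, 0.25 or 0.125 μmol/kg. IVIS whole-body fluorescence imaged at several time points; average radiant efficiency measured in tumor, liver and skin.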

Data set [8] is described as follows: Photosensitizing activity in human HN-85-1-3 cells assessed as induction of STAT3 cross-linking pretreated with compound followed by diode laser irradiation at 3 J/cm2 by immunoblot analysis (reference value: 0 %). Format: functional. The method in brief:
as §1
In general terms: Immunoblotting shows a protein as a band on a membrane.

Data set [9] can be described thus: Drug uptake in liver of iv dosed SCID mouse xenografted with human UMUC3 cells by fluorescence imaging analysis. The format is ADME, organism-based. Particulars: in vivo.
The nature of data set [10]: Drug uptake in human HN-143 cells assessed as increase in drug retention retention at 3 uM in medium with 10% FBS incubated for 5 hrs followed by 40 hrs chase period by inverted fluorescence microscopic analysis. Format: ADME, cell-based. Conditions: hn-143, 5 h. In outline:
as §2

A short description of data set [11]: Drug uptake in skin of SCID mouse xenografted with FaDu cells at 0.47 to 0.125 micromol/kg, iv pretreated with compound followed by light irradiation at a dose of 135 J/cm2 and 75 mW/cm2 and measured at 24 hrs by IVIS analysis. The format is ADME, organism-based, Skin of body. Conditions: in vivo, dose 0.47-0.125 µmol/kg. The method in brief: as §4
Data set [12] can be described thus: Drug uptake in tumor of SCID mouse xenografted with human UMUC3 cells at 0.125 micromol/kg, iv pretreated with compound followed by light irradiation at a dose of 135 J/cm2 and 75 mW/cm2 measured after 2 to 24 hrs by IVIS analysis. The format is ADME, organism-based, Neoplasm. Particulars: in vivo, time 2-24 hrs, dose 0.125 µmol/kg. In outline:
as §3

Data set [13] is described as follows: Drug uptake in skin of iv dosed SCID mouse xenografted with UMUC3 cells by fluorescence imaging analysis. Conditions: in vivo.
The subject of another data set is HN-85-1-3. Briefly: Photodynamic therapy in human HN-85-1-3 cells assessed as degradation of EGFR treated with compound followed by diode laser irradiation at 3 J/cm2 by immunoblot analysis. The format is functional, cell-based. The method in brief: as §1
In another data set the test system is UMUC3. Briefly: Photodynamic antitumor activity against human UMUC3 cells xenografted in SCID mouse assessed as tumor retention at 0.47 micromol/kg, iv pretreated with compound followed by light irradiation at a dose of 135 J/cm2 and 75 mW/cm2 measured at day 60 post dose relative to control. The format is functional. Conditions: dose 0.47 µmol/kg; time 60 day. In outline: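 UMUC3-bearing female SCID mice given iv PS in 1% Tween80/5% dextrose. Mice restrained and tumors irradiated at 665 nm, 135 J/cm² over 30 min at 75 mW/cm², at the time of maximal tumor uptake. Tumor regrowth measured daily for 60 days; mice euthanized above 400 mm³. Cure plotted as survival curves and compared by log-rank (Mantel-Cox) test.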

A short description of data set [14]: Drug uptake in human HNT1 cells at 3.2 uM incubated for 30 mins in serum free medium followed by […] in compound-free medium by inverted fluorescence microscopic analysis. The format is ADME, cell-based. Particulars: hnt1, 0.5 h. The method in brief: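 Confluent HNT1 cultures (passage 116) given 3.2 μM PS for 30 min in serum-free medium, then 5 h in serum-containing medium with PS, then 15 h chase in serum medium without PS. Fluorescence recorded at 100X with varied camera exposures and quantified digitally; pixel signal normalized to time and cell number.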

The nature of data set [15]: Drug uptake in liver of SCID mouse xenografted with human UMUC3 cells at 0.125 micromol/kg, iv pretreated with compound followed by light irradiation at a dose of 135 J/cm2 and 75 mW/cm2 measured after 2 to 24 hrs by IVIS analysis. Conditions: in vivo, time 2-24 hrs, dose 0.125 µmol/kg. The format is ADME, organism-based. In outline: as §3
Data set [16] is described as follows: Drug uptake in tumor of SCID mouse xenografted with human UMUC3 cells assessed as drug accumulation at 0.47 micromol/kg, iv pretreated with compound followed by light irradiation at a dose of 135 J/cm2 and 75 mW/cm2 measured after 6 hrs by IVIS analysis. The format is ADME, organism-based, Neoplasm. Conditions: in vivo, dose 0.47 µmol/kg. The method in brief: as §3

The IC50 is the concentration that inhibits the measured activity by half. Regarding `CCC1=C(C)c2cc3[nH]c(cc4nc(c5c6[nH]c(cc1n2)c(C)c6C(=O)C5)[C@@H](CCC(=O)OC)[C@@H]4C)c(C)c3C(C)OCc1cccc(C#Cc2cccc(Nc3ncnc4cc(OCCOC)c(OCCOC)cc34)c2)c1` (stereo partly drawn), the Activity in [1] is 9 FU; in the data set with FaDu [3], 0%; in data set [8], 0.5%; in the data set on HN-85-1-3, “Dose-dependent effect”; in the data set on UMUC3, 74%. In addition, the Drug uptake result in [2], in [5], in [6], in [7], in data set [9] and in [10] was “Active” throughout. For the same compound, the Drug uptake entry in data set [11], in [12], in data set [13], in data set [14], in data set [15] and in data set [16] was “Active” each time. For the same compound, in the data set on FaDu [4], the IC50 is 35.5 nM.

These data come from ChEMBL document CHEMBL4732136, “Synthesis, Tumor Specificity, and Photosensitizing Efficacy of Erlotinib-Conjugated Chlorins and Bacteriochlorins: Identification of a Highly Effective Candidate for Photodynamic Therapy of Cancer” (J Med Chem, 2021).
